Beta2AR agonist: agonists of human beta-2 adrenergic receptor inducing internalization; P07550; Am2.2-beta2AR cells, FAP receptor internalization, flow cytometry; response, % (concentration not given with the values); 0.43% of 340,000 active; AID 504454;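 active = response above a set limit, near 3 SD of response in nonfluorescent compounds, cut at about 42% in these data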
Target sequence (P07550 whole entry, looked up): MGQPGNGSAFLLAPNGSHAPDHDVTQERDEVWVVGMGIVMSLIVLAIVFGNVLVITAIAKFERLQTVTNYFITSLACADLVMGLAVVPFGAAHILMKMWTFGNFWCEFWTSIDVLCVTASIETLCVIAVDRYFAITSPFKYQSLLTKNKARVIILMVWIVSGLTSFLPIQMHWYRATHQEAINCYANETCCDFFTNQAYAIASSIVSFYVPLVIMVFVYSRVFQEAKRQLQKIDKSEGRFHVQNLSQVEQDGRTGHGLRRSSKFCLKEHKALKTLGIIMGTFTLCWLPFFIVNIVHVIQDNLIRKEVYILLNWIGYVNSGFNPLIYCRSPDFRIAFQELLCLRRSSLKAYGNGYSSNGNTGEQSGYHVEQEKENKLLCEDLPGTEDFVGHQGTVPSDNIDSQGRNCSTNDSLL
V-ATPase pHluor: alters yeast V-ATPase proton transport; S. cerevisiae, pHLuorin cytosolic pH fluorescence; response, % at 10 µM; 0.37% of 350,000 active; AID 504577; in the data active = response mostly above about 7.3%, no sharp cut-off; inactive = mostly below about 5.4%; also: actives read high
Granule exo inh: lytic granule exocytosis inhibition; TALL-104 LAMP-1 surface exposure, flow cytometry; cells stimulated with thapsigargin and PMA; inhibition, % at 10 µM; 0.66% of 360,000 active;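 active = inhibition above about 55%, limit read from the data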
rCAG RNA binder: binds r(CAG) RNA repeats; r(CAG) RNA repeat, TO-PRO-1 dye displacement fluorescence; inhibition, % at 3 µM; 1.3% of 370,000 active;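 active = inhibition above the plate cutoff, the mean of all test compounds on that plate plus 3 SD, cut at about 35% in these data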;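 also: 0% = DMSO alone and 100% = 100 µM mitoxantrone as full dye displacement; higher means more dye released from RNA so lower well fluorescence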
MPTP block: permeability transition pore inhibition; isolated mouse mitochondria, Ca2+ swelling absorbance, 30 min; inhibition, % at 10 µM; 1.4% of 360,000 active; AID 602449;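 active = inhibition of 50% or more, scaled per plate between neutral and stimulator controls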;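 also: 0% = DMSO wells given calcium and 100% = 1 mM EGTA wells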
T cell HTS: T cell immune modulators affecting CD8 T cell-vesicle binding | 2C CD8+ T cell-vesicle binding, flow cytometry; active compounds read low | response (vesicle binding), % at 7 µM | 0.068% of 330,000 active;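 active = response, share of CD8 T cells binding vesicles, and their 90th percentile fluorescence all below set limits, cut at about 80% in these data, passing the limit was not always enough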;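 also: values below 100% mean blocked vesicle binding to the CD8+ T cells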
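Test system: purified 2C TCR transgenic mouse naive CD8+ T cells. Probe or stimulus: QL9-peptide-loaded Drosophila micro-vesicles bearing Ld, ICAM-1 and B7-1. Incubation: binding step 1.5 h, 37 °C, antibody labelling 20 min, ice. Measured by: flow cytometry of vesicle-bound cells.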
VATPase regulator: yeast V-ATPase proton transport regulation; S. cerevisiae pHLuorin cytosolic pH; shares compounds with V-ATPase pHluor; 2% of 980 active; response, % at 10 µM; in the data active = response above about 24%;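 also: plate controls were vehicle wells for no effect and positive control wells for full effect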
* hit, by the source's call. The list is not random: actives were taken first. Their share in the collection is about 3.8%.

Cc1cc(C)cc(NS(=O)(=O)c2ccc3oc(=O)ccc3c2)c1 was read as Beta2AR agonist -17, V-ATPase pHluor 14*, Granule exo inh -2, rCAG RNA binder 5, MPTP block 0, T cell HTS 310 and VATPase regulator 3.
Cc1ccccc1Cn1cnc2c(cnn2C(C)(C)C)c1=O was read as Beta2AR agonist 2, V-ATPase pHluor 0, Granule exo inh -2, rCAG RNA binder -4, MPTP block 15 and T cell HTS 278.
Screening CC(COc1ccccc1)CN1CCC(C(O)(c2ccccc2)c2ccccc2)CC1 (stereo not drawn) returned rCAG RNA binder 2.
Screening O=C(O)c1cccc(NC(=S)NC(NC(=O)c2ccccc2[N+](=O)[O-])C(Cl)(Cl)Cl)c1 (stereo not drawn) returned Beta2AR agonist 6, V-ATPase pHluor 0, Granule exo inh 1, rCAG RNA binder 20, MPTP block 3 and T cell HTS 75.
`CC(=O)c1cccc(NS(=O)(=O)N2CCCCC2)c1` gave Beta2AR agonist -1, V-ATPase pHluor 16*, Granule exo inh -4, rCAG RNA binder 1, MPTP block 1, T cell HTS 143 and VATPase regulator 2.
For CCOc1ccc(C(=O)N/N=C(/C)C2C(=O)c3ccccc3C2=O)cc1 the results were Beta2AR agonist 4, V-ATPase pHluor 3, Granule exo inh -3, rCAG RNA binder 6, MPTP block 40 and T cell HTS 263.
Screening Cc1ccc(-c2nc(N)n(S(=O)(=O)c3ccc(C)cc3)n2)cc1 returned Beta2AR agonist -8, V-ATPase pHluor 8.7*, Granule exo inh 0, rCAG RNA binder 0, MPTP block -1, T cell HTS 315 and VATPase regulator -1.
CCc1nnn2c1Cn1c3ccccc3c(=O)n1[C@@H](C)C2 was read as rCAG RNA binder 4.
CN1CCN(c2ccc3c(c2)Oc2ccccc2CN(Cc2cn(Cc4cccc(C(F)(F)F)c4)nn2)S3(=O)=O)CC1 was read as rCAG RNA binder 8.
CC1CCC2(CCC(=O)N2CCCOC(=O)NC(C)(C)C)CC1 (stereo not drawn) was read as rCAG RNA binder 1.
Screening CCc1ccc(C(C(=O)NC2CCCC2)N(C(=O)/C=C/C(=O)Nc2cc(C)on2)c2ccccc2C)cc1 (stereo not drawn) returned Beta2AR agonist 7, V-ATPase pHluor 10*, Granule exo inh 0, rCAG RNA binder -2, MPTP block 7, T cell HTS 156 and VATPase regulator 2.
For O=[N+]([O-])c1ccc2c(c1)C(O)n1nc(-c3ccc(Cl)cc3Cl)nc1S2 (stereo not drawn) the results were Beta2AR agonist 1, V-ATPase pHluor 7.3*, Granule exo inh -5, rCAG RNA binder 2, MPTP block 0, T cell HTS 125 and VATPase regulator -1.
Cc1cc(C)nc(SC2=CS(=O)(=O)c3ccccc32)n1 was read as Beta2AR agonist 1, V-ATPase pHluor 1, Granule exo inh -2, rCAG RNA binder -2, MPTP block 2, T cell HTS 178 and VATPase regulator 0.
`COC(=O)c1cn(-c2ccc(-c3noc4c3C(=O)N(CC(=O)N3CCOCC3)CC4)cc2)nn1` gave rCAG RNA binder 2.
O=c1c2cc3cccnc3nc2ncn1Cc1cccs1 was read as rCAG RNA binder 3.
For N#CC1=C(N)NC(SCc2ccc(Cl)cc2)=C(C#N)C12CCCCC2 the results were Beta2AR agonist -3, V-ATPase pHluor 11, Granule exo inh 2, rCAG RNA binder 12, MPTP block 16 and T cell HTS 759.
Screening COCCNC(=O)C(c1ccc(C)o1)N(Cc1ccc(F)cc1)C(=O)Cn1nnc2ccccc21 (stereo not drawn) returned Beta2AR agonist 0, V-ATPase pHluor 24*, Granule exo inh -1, rCAG RNA binder -6, MPTP block 0, T cell HTS 251 and VATPase regulator -2.
For CCN1C(=O)C(CC(=O)Nc2ccc(OC)cc2)N(CCc2ccc(F)cc2)C1=S (stereo not drawn) the results were Beta2AR agonist 0, V-ATPase pHluor 6, Granule exo inh 2, rCAG RNA binder 2, MPTP block 2 and T cell HTS 788.
CCOC(=O)C1C(=O)NC(N2CCN(Cc3ccccc3)CC2)=NC1c1ccco1 (stereo not drawn) was read as Beta2AR agonist 7, V-ATPase pHluor -2, Granule exo inh -1, rCAG RNA binder -6, MPTP block -1 and T cell HTS 501.
For CCCCCOC(=O)C1=C(C)NC(=O)NC1c1ccccc1 (stereo not drawn) the results were Beta2AR agonist 11, V-ATPase pHluor 12*, Granule exo inh -15, rCAG RNA binder -8, MPTP block 7, T cell HTS 193 and VATPase regulator 6.
`CCC(CC)c1nnc(NC(=O)Oc2ccccc2)s1` gave Beta2AR agonist 10, V-ATPase pHluor 17*, Granule exo inh -2, rCAG RNA binder 19, MPTP block -1, T cell HTS 236 and VATPase regulator 3.
COc1ccc(S[C@]2(C(=O)N3CCOCC3)CC(=O)N(c3ccsc3)[C@@H]2c2ccc(OC)cc2)cc1 was read as rCAG RNA binder 4.
`O=C(O)/C(=C\c1cccs1)Sc1nnc(-c2ccc(F)cc2)o1` gave Beta2AR agonist 1, V-ATPase pHluor 0, Granule exo inh -1, rCAG RNA binder 3, MPTP block 0, T cell HTS inactive and VATPase regulator 2.
O=[N+]([O-])c1ccc(F)cc1OCc1nc(-c2cccs2)no1 was read as Beta2AR agonist -4, V-ATPase pHluor 15*, Granule exo inh 0, rCAG RNA binder -1, MPTP block 0 and VATPase regulator 0.
CCOC(=O)c1c(-c2ccccc2)oc2ccc(O)c(CN(C)C)c12 was read as Beta2AR agonist 25, V-ATPase pHluor 1, Granule exo inh 12, rCAG RNA binder -1, MPTP block 0 and T cell HTS 268.
Screening CCOc1ccc(S(=O)(=O)N2CN3CCN(C3)C2)cc1 returned Beta2AR agonist -6, V-ATPase pHluor 1, Granule exo inh 0, rCAG RNA binder -5, MPTP block 1 and T cell HTS 213.
For CCOc1ccccc1Nc1nc(-c2sc(C)nc2C)cs1 the results were Beta2AR agonist 13, V-ATPase pHluor 8.3*, Granule exo inh -10, rCAG RNA binder 0, MPTP block -3, T cell HTS 358 and VATPase regulator -1.
For CSc1nc2cc(S(=O)(=O)N3CCOCC3)ccc2s1 the results were Beta2AR agonist -9, V-ATPase pHluor 19*, Granule exo inh -4, rCAG RNA binder 2, MPTP block -1, T cell HTS 348 and VATPase regulator 0.

Bioassay records as filed in PubChem.
